Assay outcomes (PubChem BioAssay)
Sampled rows, rich in hits. Any-hit rate of the full collection: about 1.1%.
FXIIa inh: human FXIIa protease inhibitors, primary screen, biochemical, 1536-well; Coagulation factor XII (Homo sapiens), P00748; purified FXIIa, Boc-QGR-AMC fluorogenic substrate, 2 h; inhibition, % at 5 µM; hit rate 0.3% among 220,000; AID 800, 2007; in the data active = inhibition above about 40%
Target sequence (P00748 20-372 limits assumed): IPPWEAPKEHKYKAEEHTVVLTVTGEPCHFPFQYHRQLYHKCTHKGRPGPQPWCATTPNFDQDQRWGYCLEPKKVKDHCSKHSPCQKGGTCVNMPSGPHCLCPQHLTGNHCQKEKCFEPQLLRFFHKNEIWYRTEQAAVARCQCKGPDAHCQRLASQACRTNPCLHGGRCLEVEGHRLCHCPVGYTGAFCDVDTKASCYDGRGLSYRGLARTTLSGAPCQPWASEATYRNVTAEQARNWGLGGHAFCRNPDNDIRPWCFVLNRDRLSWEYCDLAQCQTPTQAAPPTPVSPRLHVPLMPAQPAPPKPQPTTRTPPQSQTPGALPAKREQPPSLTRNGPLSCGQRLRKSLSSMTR
Target sequence (P00748 373-615 limits assumed): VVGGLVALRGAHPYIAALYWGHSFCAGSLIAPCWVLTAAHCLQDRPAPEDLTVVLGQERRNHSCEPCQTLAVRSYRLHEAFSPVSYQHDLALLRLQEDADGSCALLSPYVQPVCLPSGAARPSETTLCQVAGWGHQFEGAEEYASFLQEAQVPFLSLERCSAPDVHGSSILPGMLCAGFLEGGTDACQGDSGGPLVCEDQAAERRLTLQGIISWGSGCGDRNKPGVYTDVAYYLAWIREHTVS
hK5 inh: human KLK5 protease inhibitors, primary screen, biochemical, 1536-well. Kallikrein-5 (Homo sapiens), Q9Y337. recombinant hK5, fluorogenic AMC substrate cleavage. inhibition, % at 5 µM. hit rate 0.59% among 210,000. AID 873, 2007;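 active = inhibition of 40% or more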
Thrombin inh: human alpha-thrombin inhibitors, primary screen, counter-screen for coagulation protease inhibitor project, biochemical, 1536-well, fluorogenic AMC substrate; Boc-VPR-AMC fluorogenic substrate cleavage; inhibition, % at 5 µM; hit rate 0.26% among 220,000;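 active = inhibition at or above 40%; inactive = inhibition below 40%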
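Material: Human alpha-thrombin protein | Buffer or medium: pH 7.5 Tris-saline with Tween 20 | Reagent: Boc-VPR-AMC substrate, 15 µM final | Schedule: Reaction at ambient temperature | Detection: AMC fluorescence at 355 nm excitation and 460 nm emission | Evaluation: Percent inhibition scaled between no-compound controls and no-enzyme blanks | Controls: no-compound enzyme wells and no-enzyme blanks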
FXIa inh 1536: human FXIa protease inhibitors, primary screen, biochemical, 1536-well. purified FXIa, Boc-Glu-Ala-Arg-AMC fluorogenic substrate. inhibition, % at 5 µM. hit rate 0.14% among 220,000;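 active = inhibition of at least 40%; inactive = inhibition below 40%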;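 note: fluorescence of freed AMC excited at 355 nm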
Furin inhibitor: human furin inhibitors, primary screen, biochemical, fluorescence intensity. purified furin, fluorogenic substrate cleavage. hit rate 0.061% among 220,000. inhibition, % at 20 µM or 30 µM. P09958; in the data active = inhibition above about 25%
Hits are given with their value.

How did COc1ccc(CCn2c(C)cc(C(=O)CCl)c2C)cc1OC do in these assays?
FXIIa inh: 103; hK5 inh: inactive; FXIa inh 1536: inactive; Furin inhibitor: inactive

Results for C=CCNC(=O)c1onc(CSc2cccc(C)c2)c1C(=O)O ?
FXIIa inh: inactive; hK5 inh: inactive; Thrombin inh: inactive; FXIa inh 1536: inactive; Furin inhibitor: inactive

How did Cc1[nH]c2ccccc2c1C(=O)CSC(=S)N1CCCCC1 do in these assays?
FXIIa inh: inactive; hK5 inh: inactive; Thrombin inh: inactive; FXIa inh 1536: inactive; Furin inhibitor: inactive

Results for O=C(N/N=C/c1ccc(F)cc1)c1c(O)c2ccccc2[nH]c1=O ?
FXIIa inh: inactive; hK5 inh: inactive; Thrombin inh: inactive; FXIa inh 1536: inactive; Furin inhibitor: inactive

What do the screens show for `CCOc1ccccc1/C=C(\NC(=O)c1ccccc1)C(=O)NCCC(=O)O`?
FXIIa inh: inactive; hK5 inh: inactive; Thrombin inh: inactive; FXIa inh 1536: inactive; Furin inhibitor: inactive

How did Cc1cc(O)c(C(C)C)cc1NC(=O)Nc1cccc2ccccc12 do in these assays?
FXIIa inh: inactive; hK5 inh: inactive; Thrombin inh: inactive; FXIa inh 1536: inactive; Furin inhibitor: inactive

Results for COC(=O)c1ccccc1N1CCS(=O)(=O)CC1 ?
FXIIa inh: inactive; hK5 inh: inactive; Thrombin inh: inactive; FXIa inh 1536: inactive; Furin inhibitor: inactive

What do the screens show for `CC(C)[C@H](NC(=O)[C@H](CCCN=C(N)N)NC(=O)NC(Cc1ccccc1)C(=O)O)C(=O)NC(C=O)CCCN=C(N)N` (stereo not given in full)?
FXIIa inh: 47; hK5 inh: inactive; Thrombin inh: inactive; FXIa inh 1536: 43; Furin inhibitor: inactive

How did Cc1nc(CN2CCCCC2)cc(=O)[nH]1 do in these assays?
FXIIa inh: inactive; hK5 inh: inactive; Thrombin inh: inactive; FXIa inh 1536: inactive; Furin inhibitor: inactive

Results for COc1ccc(Br)cc1CNC(=O)CCc1nc(-c2ccc(C)cc2)no1 ?
FXIIa inh: inactive; hK5 inh: inactive; Thrombin inh: inactive; FXIa inh 1536: inactive; Furin inhibitor: 26

Results for CSCCC(NS(=O)(=O)c1ccc(Cl)cc1)C(=O)OCC(=O)c1ccc(F)cc1 (stereo not given) ?
FXIIa inh: inactive; hK5 inh: inactive; Thrombin inh: inactive; FXIa inh 1536: inactive; Furin inhibitor: inactive

How did CCC(=O)Nc1ccc(NC(=O)CSc2nnnn2CC)cc1C do in these assays?
FXIIa inh: inactive; hK5 inh: 72; Thrombin inh: inactive; FXIa inh 1536: inactive; Furin inhibitor: inactive

What do the screens show for `O=C1C[C@H]2[C@H](CO)[C@@H](OC(=O)c3ccc(-c4ccccc4)cc3)C[C@H]2O1`?
FXIIa inh: inactive; hK5 inh: 72; Thrombin inh: inactive; FXIa inh 1536: inactive; Furin inhibitor: inactive

What do the screens show for `O=C(NCCOC(=O)C1COc2ccccc2O1)C1COc2ccccc2O1` (stereo not given)?
FXIIa inh: inactive; hK5 inh: 46; Thrombin inh: inactive; FXIa inh 1536: inactive; Furin inhibitor: inactive

How did COc1cc(CNCc2ccccn2)ccc1OCc1cccc(Cl)c1 do in these assays?
FXIIa inh: inactive; hK5 inh: inactive; Thrombin inh: inactive; FXIa inh 1536: inactive; Furin inhibitor: inactive

What do the screens show for `CCOC(=O)c1oc2ccccc2c1NC(=O)c1ccccc1OC`?
FXIIa inh: inactive; hK5 inh: 60; Thrombin inh: inactive; FXIa inh 1536: inactive; Furin inhibitor: inactive

How did CC(C)S(=O)(=O)c1cnc(-c2cccnc2)nc1N do in these assays?
FXIIa inh: inactive; hK5 inh: inactive; Thrombin inh: inactive; FXIa inh 1536: inactive; Furin inhibitor: inactive

Results for Oc1ccc(/C=N/N2CCN(C3c4ccccc4-c4ccccc43)CC2)c(O)c1 ?
FXIIa inh: inactive; hK5 inh: inactive; Thrombin inh: inactive; FXIa inh 1536: 48; Furin inhibitor: inactive

How did C=CCNC(=O)C(C#N)c1nc2ccccc2nc1N1CCN(Cc2ccccc2)CC1 (stereo not given) do in these assays?
FXIIa inh: inactive; hK5 inh: inactive; Thrombin inh: 104; FXIa inh 1536: inactive; Furin inhibitor: inactive

What do the screens show for `CC1=C(C(=O)NCc2ccc(Cl)cc2)C2(CCC(C)CC2)OC1=O` (stereo not given)?
FXIIa inh: inactive; hK5 inh: inactive; Thrombin inh: inactive; FXIa inh 1536: inactive; Furin inhibitor: inactive

Results for Cc1ccc(-c2nc(CS(=O)(=O)CC(=O)N3CCCCCC3)c(C)o2)cc1 ?
FXIIa inh: inactive; hK5 inh: inactive; Thrombin inh: inactive; FXIa inh 1536: inactive; Furin inhibitor: inactive

How did CN(NC(=O)c1ccccc1F)c1ncccc1[N+](=O)[O-] do in these assays?
FXIIa inh: inactive; hK5 inh: inactive; Thrombin inh: inactive; FXIa inh 1536: inactive; Furin inhibitor: inactive

What do the screens show for `CC(=O)NNC(=S)NC(=O)c1ccccc1`?
FXIIa inh: 42; hK5 inh: inactive; Thrombin inh: 43; FXIa inh 1536: inactive; Furin inhibitor: inactive

How did NC(=O)COC(=O)c1ccc(Cl)c(S(=O)(=O)N2CCN(c3ccc(F)cc3)CC2)c1 do in these assays?
FXIIa inh: inactive; hK5 inh: 45; Thrombin inh: inactive; FXIa inh 1536: inactive; Furin inhibitor: inactive

What do the screens show for `Cc1cccc(OCC(O)CN2CC3(C)CC2CC(C)(C)C3)c1` (stereo not given)?
FXIIa inh: inactive; hK5 inh: inactive; Thrombin inh: inactive; FXIa inh 1536: 64; Furin inhibitor: inactive

What do the screens show for `CCOc1ccc(NC(=O)C(C)O)c(NS(=O)(=O)c2ccc(CCNC(C)=O)cc2)c1` (stereo not given)?
FXIIa inh: inactive; hK5 inh: 79; Thrombin inh: 104; FXIa inh 1536: inactive; Furin inhibitor: inactive

What do the screens show for `Cc1ccc(-c2cn3cccc(C)c3n2)cc1`?
FXIIa inh: inactive; hK5 inh: inactive; Thrombin inh: inactive; FXIa inh 1536: inactive; Furin inhibitor: inactive

Results for CC1(C)CC(NC(=S)NCc2ccc3c(c2)OCO3)CC(C)(C)N1 ?
FXIIa inh: inactive; hK5 inh: inactive; Thrombin inh: inactive; FXIa inh 1536: inactive; Furin inhibitor: inactive

How did COC(=O)C(NC(=O)c1ccccc1)(Nc1nc(C)cs1)C(F)(F)F (stereo not given) do in these assays?
FXIIa inh: inactive; hK5 inh: inactive; Thrombin inh: inactive; FXIa inh 1536: inactive; Furin inhibitor: inactive

How did Brc1ccc(N=Nc2ccc3ccccc3n2)cc1 do in these assays?
FXIIa inh: inactive; hK5 inh: inactive; Thrombin inh: inactive; FXIa inh 1536: inactive; Furin inhibitor: inactive

How did COc1ccc(-c2cn3cccc(C)c3n2)cc1F do in these assays?
FXIIa inh: inactive; hK5 inh: 41; Thrombin inh: inactive; FXIa inh 1536: inactive; Furin inhibitor: inactive

Results for CCOC(=O)N/N=C(\C)c1ccc(OC(F)F)cc1OC(F)F ?
FXIIa inh: inactive; hK5 inh: inactive; Thrombin inh: inactive; FXIa inh 1536: inactive; Furin inhibitor: inactive

What do the screens show for `Cc1ccc(N=Nc2c(N)n(-c3ccccc3)[nH]c2=O)cc1`?
FXIIa inh: inactive; hK5 inh: 40; Thrombin inh: inactive; FXIa inh 1536: inactive; Furin inhibitor: inactive
